Bioassay records (PubChem BioAssay)
Only some compounds are listed: those with a hit (about 4.8% of all), similar ones and a draw of the others.
Efflux pump mplx: inhibitors of Candida antifungal efflux pumps expressed in yeast. inhibition, % at 10 µM. S. cerevisiae Candida pump triplex, Nile Red efflux. AID 485275. 0.44% of 330,000 active;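 active means plate passing quality check with inhibition over a set limit, or well fluorescence over plate mean plus 4 SD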;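 further: Nile Red retained in pooled yeast measured as flow cytometry median fluorescence; 0% = buffer negative control and 100% = Enniatin B positive control; higher means more Nile Red kept so more efflux inhibition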
Mot1-301 SUMO: SUMOylation pathway inhibition by Mot1-301 growth rescue; 1% of 320,000 active; growth rescue, % at 18.8 µM; AID 2716; S. cerevisiae Mot1-301 growth rescue, ATP luminescence, 38.5C; percent above DMSO median, 100 means doubled;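 active means every valid replicate shows activation above 250% relative to neutral control wells; inactive means the rest, any valid replicate at or below 250%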;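 further: OY570 slx delta 5 strain wells were the positive control but not used for scaling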
CSC inhib: cancer stem cell inhibition; cancer stem cell-like cells viability, luminescence; inhibition, % at 7.5 µM; 1.1% of 300,000 active; AID 2717; in the data active means inhibition above about 75%; inconclusive means no clear call, values can overlap the other calls; tested in HMLE shEcad cells
T cruzi repl: blocks replication of Trypanosoma cruzi. AID 1885. inhibition, % (test concentration not listed). 1.4% of 300,000 active. T. cruzi beta-gal in NIH3T3, luminescence, 90 h;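 active means mean inhibition across valid replicates above about 55%, limit read from the data; inconclusive means mean below that limit but half or more replicates reach it; inactive means mean below it, under half of replicates reach it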;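 further: signal also drops with host cell toxicity which is not excluded here; 0% = plate median of DMSO wells and 100% = zero luminescence signal; higher percent means less beta-gal luminescence so fewer parasites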
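Assay system: NIH/3T3 host cells with β-galactosidase reporter T. cruzi; input: 5,000 host fibroblasts per well; compound: single 50 nL compound addition per well in DMSO; timing: ≥90 h infection period, 3 h prior cell attachment; measured by: GalScreen β-gal luminescence, detergent lysis, 60 min; evaluation: percent inhibition of parasite-derived β-gal signal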
WT yeast gro inh: growth inhibition of WT yeast, mitochondrial fusion screen | mitochondrial fusion phenotypic screen, WT strain | inhibition, % at 10 µM | 2.1% of 190,000 active; in the data active means inhibition above about 58%; tested in S. cerevisiae
Beta apoptosis: blocks beta cell apoptosis. 0.8% of 300,000 active. INS-1E cytokine-induced death, ATP luminescence, 48 h; percent of positive-control rescue, neutral wells zero. protection from apoptosis, % (test concentration not listed). AID 435005;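 active means Every replicate reaches about 75%, or at least half do and their mean reaches it too, limit read from the data; inconclusive means At least half of replicates reach the limit but their mean does not; inactive means Under half of replicates reach the limit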;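 further: 0% = cytokine-treated negative control wells and 100% = positive control rescue; higher means more ATP so stronger rescue from cytokine killing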
* hit, by the source's call; ? = inconclusive; · = no result given.

SMILES	Efflux pump mplx	Mot1-301 SUMO	CSC inhib	T cruzi repl	WT yeast gro inh	Beta apoptosis
O=C(CCc1ccc(S(=O)(=O)N2CCOCC2)cc1)Nc1ccc(F)c(F)c1F	-0.1	-16.2	-3.2	·	·	-2.6
CCN(CCNC(=O)C1CCN(Cc2nc(-c3ccc(Cl)cc3)oc2C)CC1)c1ccccc1	-0.1	43.0	39.8	8.5	53.2	·
O=c1c2ccccc2nc(SCCN2CCCCC2)n1CCc1ccccc1	0.0	180.8	-3.5	62.8*	34.2	12.5
O=Cc1coc2c(ccc3ccccc32)c1=O	1.9*	321.8*	11.7	-14.8	·	-2.9
CCOc1ccccc1N1CCN(CC(=O)Nc2ccnn2C2CCCC2)CC1	0.0	18.0	·	·	·	-2.0
CCOC(=O)c1cnc2ccc(OCC)cc2c1N1CCN(C)CC1	0.1	57.5	-6.0	18.9	-21.5	5.9
CC(=O)c1cccc(S(=O)(=O)Nc2ccccc2N2CCOCC2)c1	-0.1	-7.1	-11.4	·	·	-2.8
COc1ccc(NS(=O)(=O)c2cccc(NC(=O)c3ccc(Cl)nc3)c2)cc1	0.0	-14.5	24.4	-40.7	-7.5	107.0*
Cc1ccc(/C=N/NC(=O)Cc2ccc(Cl)cc2)c(O)c1	0.1	6.7	55.7	19.0	·	83.4*
CC(C)(C)c1cc(CCC(=O)NNC(=S)NC(=O)c2ccccc2)cc(C(C)(C)C)c1O	0.2	-7.9	43.3	59.4*	12.0	?
CCC(C)n1c(SCC(=O)NC(=O)Nc2ccc3c(c2)OCCO3)nc2ccccc2c1=O (configuration not stated)	0.1	4.7	9.8	65.6*	23.6	2.0
CN(c1ccccc1)S(=O)(=O)c1ccc(NC(=S)NC(=O)C2CC2)cc1	-1.2	-14.3	-12.5	7.3	67.6*	1.3
CC(C)NC(=O)/C(C#N)=C/c1ccc(N(C)C)o1	-0.1	-3.2	-13.1	-2.5	·	-0.9
O=C(O)c1ccc(-c2nc(-c3ccc(Cl)c(Cl)c3)cs2)cc1	0.0	-4.3	·	0.7	74.8*	1.1
CC1=NN(c2ccc([N+](=O)[O-])cc2)C(=O)/C1=C\N(C)C	-2.2	2.9	42.3	-8.1	65.4*	42.1
C1CCC(OCCN2CCN(CCOC3CCCCC3)CC2)CC1	0.0	87.2	42.7	55.1*	2.7	1.8
Oc1ccc2ccccc2c1/C=N/Nc1nnc(-c2ncc[nH]2)c2ccccc12	0.0	46.2	100.1*	58.3*	40.7	106.6*
Cc1[nH]c(C)c(S(=O)(=O)Nc2ccc(OC(F)(F)F)cc2)c1C(=O)N1CCCCC1	0.1	183.6	-0.9	23.2	·	1.2
COCCCNC(=S)N1CCC(C(=O)c2ccc(Cl)cc2)CC1	0.0	7.2	-10.0	2.3	·	7.8
COc1cc2c(cc1OC)CN(c1nc(CN3CCOCC3)nc3sc4c(c13)CCCC4)CC2	-0.3	17.7	45.1	1.4	14.9	2.1
O=C(Cn1cc(C(=O)C(F)(F)F)c2ccccc21)N1CCOCC1	0.6	153.8	1.5	-22.7	-20.7	-1.9
CC(NS(=O)(=O)c1ccc(Br)cc1)C(N)=O (configuration not stated)	0.0	3.1	-12.5	-7.6	65.8*	1.9
c1ccc2c(CN3CCSCC3)cccc2c1	0.0	209.1	-2.8	-6.6	·	-2.2
CC(=O)N(C)c1nnc(-c2cnccn2)s1	0.0	-16.0	-9.5	3.4	73.7*	-3.9
CC(=O)Nc1ccc(NC(=O)CSc2ccc3nnc(-c4ccccn4)n3n2)cc1	0.0	179.2	0.3	-15.5	·	-3.8
SMILES	Efflux pump mplx	Mot1-301 SUMO	CSC inhib	T cruzi repl	WT yeast gro inh	Beta apoptosis
Cc1noc(-c2ccc(C(F)(F)F)cc2)c1NC(=O)Nc1ccc(Cl)cc1	0.2	-10.5	52.1	-1.7	·	104.9*
CCOc1ccccc1C(=O)OCC(=O)NCCNC(=O)COC(=O)c1ccccc1OCC	0.1	47.3	-8.8	-14.8	·	-13.7
CCCOc1c(Cl)cc(C(=O)Nc2ccc3c(c2)OCO3)cc1OCC	-0.1	21.6	79.2*	40.2	-19.1	14.6
O=C(Nc1cccnc1)c1ccc(C(=O)Nc2cccnc2)cc1	0.1	111.2	·	-7.1	1.8	-1.3
CCN(CC)C(=O)CSc1nc2cc3c(cc2c(=O)n1Cc1ccc(OC)cc1)OCO3	0.1	0.1	-1.1	19.7	-7.0	-3.5
O=C(CC(c1ccccc1)c1ccco1)Nc1nccs1 (configuration not stated)	0.1	-18.5	6.5	9.1	1.8	4.9
CC1=C(C(=O)Nc2cc(C(=O)NCCCOC(C)C)ccc2C)SCCO1	-0.1	549.7	-8.7	-10.3	·	-4.7
COc1ccc(C(=O)COC(=O)Cn2[nH]c(=O)c3ccccc3c2=O)c(OC)c1	0.0	0.7	-11.2	-1.8	·	-1.7
CC(C)N1CCc2c(sc(NC(=O)c3ccc(S(=O)(=O)N4CCc5ccccc54)cc3)c2C(N)=O)C1	0.1	-5.1	112.6*	36.7	-1.3	3.0
C/C(=N\Nc1nc(C)cc(-c2ccccc2)n1)c1ccccc1	0.0	-3.3	-12.9	19.4	·	82.0*
Cc1cc(C)c(C)c(S(=O)(=O)N(C)C2CCN(C)CC2)c1C	0.0	-1.0	16.8	27.2	·	-6.6
O=C(Cc1ccccc1)N/N=C/c1cc(Br)cc(Cl)c1O	0.5	357.8*	20.3	54.0	5.9	·
CCOc1ccc(C2(C)CC(=O)N(C)C2=O)cc1 (configuration not stated)	-0.1	-3.1	-13.8	-16.5	·	·
CC(=O)Nc1ccccc1/C=C/c1ccc2c(C)ccc(O)c2n1	0.2	4.4	-8.7	-2.4	15.8	-5.2
OC1c2cc(Br)ccc2N=C2CCCN21 (configuration not stated)	-0.4	-11.0	-4.0	54.7*	·	15.0
O=C(CN(c1ccc(Cl)cc1)S(=O)(=O)c1ccc(Cl)c([N+](=O)[O-])c1)NCCc1ccc(F)cc1	-0.2	-1.4	81.8*	7.0	-4.8	2.6
Cc1cccc(NC(=O)c2nc[nH]c2C(=O)N[C@@H](Cc2ccccc2)C(=O)OCc2ccccc2)c1	0.3	-8.8	-11.6	2.5	·	-1.2
O=C(Nc1cccc(S(=O)(=O)Nc2ccc(Cl)cc2)c1)c1ccc(Cl)nc1	0.0	4.4	19.5	-15.8	13.6	78.7*
CN(c1ccccc1)S(=O)(=O)c1cccc(NS(=O)(=O)c2cccc(C(=O)O)c2)c1	-0.3	-4.5	·	·	·	-3.6
Cc1ccc(N2C(=O)CC(C)(C)CC2=O)cc1Cl	-0.1	2.9	-8.0	-4.9	·	1.0
O=C(Nc1ccc(F)c(F)c1)C1CCN(S(=O)(=O)c2cccs2)CC1	-0.2	7.5	0.3	·	·	0.3
C[C@H]1CN([C@@H](C)CO)C(=O)Cc2cc(NS(=O)(=O)c3cccs3)ccc2O[C@H]1CN(C)S(=O)(=O)c1cn(C)cn1	0.5	-0.8	8.0	·	·	-0.4
CCc1ccc(-c2nc(CN3CCC(C(=O)N4CCN(c5ccccc5)CC4)CC3)c(C)o2)cc1	0.5	-12.2	12.8	40.8	66.1*	11.8
CCOc1ccc2oc(C(=O)N3CC(C)OC(C)C3)c(C)c2c1 (configuration not stated)	-1.2	18.2	-3.1	9.6	·	0.7
